ChEMBL document CHEMBL1671867, “Novel polymyxin derivatives carrying only three positive charges are effective antibacterial agents” (Antimicrob Agents Chemother, 2008)
Values after ≈ are worked out from the molar mass of the structure shown. Blank lines part the entries; values can stand above or below the compound they belong to. Active and inactive are the calls of the source. The calls are words filed in the database; no cut-off is given here.

What was measured:
Escherichia coli [1] = experiment: Antibacterial activity against Escherichia coli ATCC […] by CLSI M7-A7 agar dilution method; format: functional
Escherichia coli [2] = experiment: Antibacterial activity against Escherichia coli IH3080 assessed as growth inhibition at 10 ug after 18 hrs by […] in presence of 1 ug/ml rifampin; format: functional
Escherichia coli [3] = experiment: Antibacterial activity against Escherichia coli IH3080 assessed as growth inhibition at 10 ug after 18 hrs by […]; format: functional
Escherichia coli [4] = experiment: Antibacterial activity against Escherichia coli IH3080 assessed as reduction in bacterial count at 2 ug/ml using 2 day old compound stock solution; format: functional; design: scale not given: the % may be the effect or the level left
Candida albicans = experiment: Antibacterial activity against Candida albicans ATCC 28366 by CLSI M7-A7 agar dilution method; format: functional
Staphylococcus aureus = experiment: Antibacterial activity against Staphylococcus aureus ATCC 25923 by CLSI M7-A7 agar dilution method; format: functional
Method in brief: (§1)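 Agar dilution on Mueller-Hinton agar with test substance at 0.25 to 32 μg/ml in twofold steps. Spots of about 10^4 CFU applied with a multipoint inoculator.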

Escherichia coli [5] = experiment: Antibacterial activity against Escherichia coli SC 9253 by CLSI M7-A7 agar dilution method; format: functional; method in brief: as §1
Escherichia coli [6] = experiment: Antibacterial activity against Escherichia coli SC 9252 by CLSI M7-A7 agar dilution method; format: functional
Pseudomonas aeruginosa = experiment: Antibacterial activity against Pseudomonas aeruginosa ATCC 27853 by CLSI M7-A7 agar dilution method; format: functional; method in brief: as §1
Acinetobacter baumannii [7] = experiment: Antibacterial activity against Acinetobacter baumannii by CLSI M7-A7 agar dilution method; format: functional
Serratia marcescens = experiment: Antibacterial activity against Serratia marcescens ATCC 8100 by CLSI M7-A7 agar dilution method; format: functional; method in brief: as §1
Acinetobacter baumannii [8] = experiment: Antibacterial activity against Acinetobacter baumannii ATCC 19606 by CLSI M7-A7 agar dilution method; format: functional
Citrobacter freundii = experiment: Antibacterial activity against Citrobacter freundii ATCC 8090 by CLSI M7-A7 agar dilution method; format: functional
Enterobacter cloacae [9] = experiment: Antibacterial activity against Enterobacter cloacae by CLSI M7-A7 agar dilution method; format: functional
Enterobacter cloacae [10] = experiment: Antibacterial activity against Enterobacter cloacae CCUG52947 by CLSI M7-A7 agar dilution method; format: functional
Enterobacter cloacae [11] = experiment: Antibacterial activity against Enterobacter cloacae ATCC 23355 by CLSI M7-A7 agar dilution method; format: functional
Klebsiella oxytoca [12] = experiment: Antibacterial activity against Klebsiella oxytoca CCUG51683 by CLSI M7-A7 agar dilution method; format: functional; method in brief: as §1
Klebsiella oxytoca [13] = experiment: Antibacterial activity against Klebsiella oxytoca ATCC 13182 by CLSI M7-A7 agar dilution method; format: functional; method in brief: as §1
Klebsiella pneumoniae [14] = experiment: Antibacterial activity against Klebsiella pneumoniae by CLSI M7-A7 agar dilution method; format: functional; method in brief: as §1
Escherichia coli [15] = experiment: Antibacterial activity against Escherichia coli by CLSI M7-A7 agar dilution method; format: functional; method in brief: as §1
Klebsiella pneumoniae [16] = experiment: Antibacterial activity against Klebsiella pneumoniae CCUG45421 by CLSI M7-A7 agar dilution method; format: functional; method in brief: as §1
Escherichia coli [17] = experiment: Antibacterial activity against Escherichia coli IH3080 by CLSI M7-A7 agar dilution method; format: functional
Escherichia coli [18] = experiment: Antibacterial activity against Escherichia coli IH3080 assessed as reduction in bacterial count at 2 ug/ml using fresh compound stock solution; format: functional, organism-based

MIC (Escherichia coli [1]): 1 µg/mL (≈ 0.929 µM) | MIC (Candida albicans): > 32 µg/mL | MIC (Staphylococcus aureus): > 32 µg/mL | MIC (Escherichia coli [5]): > 32 µg/mL | MIC (Escherichia coli [6]): 32 µg/mL (≈ 29.7 µM) | MIC (Pseudomonas aeruginosa): 8 µg/mL (≈ 7.43 µM) | MIC (Acinetobacter baumannii [7]): 4 µg/mL (≈ 3.72 µM) | MIC (Serratia marcescens): > 32 µg/mL | MIC (Acinetobacter baumannii [8]): 8 µg/mL (≈ 7.43 µM) | MIC (Citrobacter freundii): 2 µg/mL (≈ 1.86 µM) | MIC (Enterobacter cloacae [9]): 2 µg/mL (≈ 1.86 µM) | MIC (Enterobacter cloacae [10]): 2 µg/mL (≈ 1.86 µM) | MIC (Enterobacter cloacae [11]): 2 µg/mL (≈ 1.86 µM) | MIC (Klebsiella oxytoca [12]): 2 µg/mL (≈ 1.86 µM) | MIC (Klebsiella oxytoca [13]): 2 µg/mL (≈ 1.86 µM) | MIC (Klebsiella pneumoniae [14]): 1 µg/mL (≈ 0.929 µM) | MIC (Escherichia coli [15]): 0.5 µg/mL (≈ 0.465 µM) | MIC (Klebsiella pneumoniae [16]): 4 µg/mL (≈ 3.72 µM) | MIC (Escherichia coli [17]): 1 µg/mL (≈ 0.929 µM)
SMILES: CCCCCCCC(=O)N[C@H](C(=O)N[C@H](CO)C(=O)N[C@H]1CCNC(=O)[C@H]([C@@H](C)O)NC(=O)[C@H](CCN)NC(=O)[C@H](CCN)NC(=O)[C@H](CC(C)C)NC(=O)[C@@H](Cc2ccccc2)NC(=O)[C@H](CCN)NC1=O)[C@@H](C)O
inhibition zone (IZ) (Escherichia coli [2]): 214 mm2 | inhibition zone (IZ) (Escherichia coli [3]): 171 mm2 | Activity (Escherichia coli [4]): 98%

SMILES: CCCCCCCC(=O)N[C@H](C(=O)N[C@H](CO)C(=O)N[C@H]1CCNC(=O)[C@H]([C@@H](C)O)NC(=O)[C@H](CCN)NC(=O)[C@H](CCN)NC(=O)[C@H](CC(C)C)NC(=O)[C@H](Cc2ccccc2)NC(=O)[C@H](CCN)NC1=O)[C@@H](C)O
Activity (Escherichia coli [18]): Active
